In ChEMBL document CHEMBL2401617, “Synthesis and biological evaluation of some novel thiazole compounds as potential anti-inflammatory agents” (2013):

How the values were obtained:
Format in all cases: functional
Rattus norvegicus [1] = test: Antiinflammatory activity in albino Wistar rat assessed as inhibition of carrageenan-induced paw oedema at 10 mg/kg, po administered 1 hr prior to carrageenan challenge measured at 4 hrs by plethysmometeric analysis relative to control
Procedure, shortened: (§1)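 Albino Wistar rats of either sex (130–150 g), 6 per group, fasted 12 h with water ad libitum. Indomethacin 10 mg/kg was given orally in 1 ml 20% v/v DMSO; controls received vehicle. One hour later, 0.1 ml 1% w/v carrageenan in 0.9% saline was injected subplantar into the left hind paw. Paw volume was read by plethysmometer at 0 and 1–4 h. % inhibition = [1 − (Vt/Vc)] × 100.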

Rattus norvegicus [2] = test: Antiinflammatory activity in albino Wistar rat assessed as inhibition of carrageenan-induced paw oedema at 10 mg/kg, po administered 1 hr prior to carrageenan challenge measured at 3 hrs by plethysmometeric analysis relative to control; procedure, shortened: as §1
Rattus norvegicus [3] = test: Antiinflammatory activity in albino Wistar rat assessed as inhibition of carrageenan-induced paw oedema at 10 mg/kg, po administered 1 hr prior to carrageenan challenge measured at 1 hr post carrageenan challenge by plethysmometeric analysis relative to control; procedure, shortened: as §1
Rattus norvegicus [4] = test: Antiinflammatory activity in albino Wistar rat assessed as inhibition of carrageenan-induced paw oedema at 10 mg/kg, po administered 1 hr prior to carrageenan challenge measured at 2 hrs by plethysmometeric analysis relative to control; procedure, shortened: as §1

SMILES: COc1ccc2c(c1)c(CC(=O)O)c(C)n2C(=O)c1ccc(Cl)cc1 [INDOMETHACIN]
- inhibition in vivo at 10 mg/kg (Rattus norvegicus [1]): 91.3%
- inhibition in vivo at 10 mg/kg (Rattus norvegicus [2]): 75.5%
- inhibition in vivo at 10 mg/kg (Rattus norvegicus [3]): 10.5%
- inhibition in vivo at 10 mg/kg (Rattus norvegicus [4]): 45.1%
